Results as given in PMC9200128 (Chemical Science, 2022).
No end group written: not given here.

Tests used:
[1] = Body weight of xenograft mice during treatment; type: in vivo; details: 9 doses 5 mg kg−1, Fig. 6c
Outline: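 MDA-MB-231 cells (3 × 10^6) injected subcutaneously into 7–8-week-old athymic nude (FOXN1NU) mice. Dosing started 28 days after inoculation and ran for 3 weeks: either 6 doses of peptide at 50 μM (0.875 mg kg−1; 17.5 microgram/mouse) or 9 doses of doxorubicin (5 mg kg−1). Body weight and tumour size were tracked throughout.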

[2] = system: MCF-10A cells; test: Uptake of fluorescein labelled peptide, confocal microscopy; type: cell-based, human; details: 10 μM, confocal fluorescence; Fig. 1d, e
Outline: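 MCF-10A cells were grown in 1:1 DMEM/Ham's F12 with 5% horse serum, EGF, insulin, hydrocortisone, cholera toxin and pen/strep. They were plated a day ahead at 2 × 10^5 in glass-bottom chamber dishes and exposed to fluorescein-labelled peptide (10 μM) for up to 24 h. Nuclei were stained with Hoechst 33342 and mitochondria with Rhodamine 800, then imaged by confocal microscopy over time. Data: 25 cells per field per time point, n = 5 independent experiments, mean ± SD.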

[3] = system: human embryonic kidney 293 HEK cells; test: Penetration and cytotoxicity in non-malignant immortalized cells; type: cell-based; details: semi-confocal microscopy, 3h incubation; Fig. S2
[4] = system: MDA-MB-231 cells; test: Uptake of fluorescein labelled peptide, confocal microscopy; type: cell-based, human; details: 10 μM, confocal fluorescence, inside cells at 3 and 6 hours; Fig. 1d, e
[5] = system: rat cardio myoblast H9C2 cells; test: Penetration and cytotoxicity in non-malignant immortalized cells; type: cell-based; details: semi-confocal microscopy, 3h incubation; Fig. S2

Compound | body weight during treatment [1] | penetration of fluorescein-labelled peptide into MCF-10A cells [2] | entry of fluorescein-labelled peptide into 293 HEK cells [3] | penetration of fluorescein-labelled peptide into MDA-MB-231 cells [4] | entry of fluorescein-labelled peptide into H9C2 cells [5]
COc1cccc2c1C(=O)c1c(O)c3c(c(O)c1C2=O)C[C@@](O)(C(=O)CO)C[C@@H]3O[C@H]1C[C@H](N)[C@H](O)[C@H](C)O1 [doxorubicin] | severe decrease in body weight |  |  |  | 
Fl-NAF-1^44-67: NAF-1^44-67 labelled with fluorescein ({5(6)‑carboxyfluorescein}-FLGVLALLGYLAVRPFLPKKKQQK; UniProt Q8N5K1 44-67, looked up, fragment) |  | did not permeate normal cells | no entry | preferentially penetrated MDA-MB-231 cancer cells | no entry
